The results in this text go back to ChEMBL document CHEMBL4190332, “Design and Optimization of Benzopiperazines as Potent Inhibitors of BET Bromodomains” (ACS Med Chem Lett, 2017).

Each structure is given as a SMILES string.

The nature of data set [1]: Drug uptake in po dosed mouse plasma. The format is ADME, organism-based. Conditions: in vivo; call rule not given here.
Data set [2] in a line: Stability in mouse liver microsomes assessed as parent compound remaining after 30 mins. Particulars: read-out: Stability. The format is ADME, microsome. A digest of the protocol:
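Compound was incubated with mouse liver microsomes for 30 minutes. The read-out was the percent of compound remaining.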

A short description of data set [3]: Half life in mouse plasma. The format is ADME, cell-free. The method in brief: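 Compound stability in mouse plasma, expressed as a half-life.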
Data set [4] relates to MV4-11. The experiment in a line: Growth inhibition of human MV411 cells after 72 hrs by Celltiter-Glo luminescent cell viability assay. The format is functional. Conditions: MV4-11, 72 h. The method in brief:
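Anti-proliferative activity was tested in MV-4-11 cells. Each GI50 is the mean of at least two separate assay runs.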
In general terms: ATP-based viability assays read luminescence as a measure of living cells.

Data set [5] deals with T1, Bromodomain-containing protein 4 (Homo sapiens, UniProt O60885). The experiment in a line: Inhibition of His-epitope tagged BRD4 bromodomain 1 (44 to 168 residues) (unknown origin) using biotinylated K5,8,12,16 tetra-acetylated histone H4 (1 to 20 residues) peptide as substrate measured after 1 hr by Alphascreen assay. A digest of the protocol:
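Binding to the isolated BRD4 first bromodomain was measured by AlphaScreen. Each IC50 is the mean of at least two separate assay runs.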
For orientation: In Alpha technology, singlet oxygen from a donor bead excites a nearby acceptor bead.

Data set [6] can be described thus: Drug uptake in athymic Hsd:Foxn1nu mouse plasma assessed as unbound fraction at 5 mg/kg, po administered as single dose by mass spectrometric analysis. The format is ADME, organism-based. Conditions: in vivo.
The subject of data set [7] is Mus musculus. Briefly: Reduction in MYC mRNA level in tumor of athymic Hsd:Foxn1nu mouse xenografted with human MV411 cells at 12.5 mg/kg, po administered as single dose measured after 4 hrs by qRT-PCR analysis relative to control. The class given is functional. The method in brief:
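Athymic nude mice bearing MV-4-11 xenografts received a single oral dose of 12.5 mg/kg. Tumor MYC levels were compared with those of vehicle-treated mice.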

Data set [8] has as its system MV4-11. Briefly: Antitumor activity against human MV411 cells xenografted in athymic Hsd:Foxn1nu mouse assessed as tumor growth inhibition at 12.5 mg/kg, po administered twice daily for 20 days measured weekly twice during compound dosing relative to control. Conditions: MV4-11, po, 480 h, read-out: TGI. The class given is functional. (In general: A xenograft is tissue or cells of one species grown in another, often human tumour cells in immunodeficient mice.)

The nature of data set [9]: Toxicity in po dosed athymic Hsd:Foxn1nu mouse administered twice daily for 5 days. The class given is organism-based. Particulars: in vivo. The method in brief:
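Tolerability study in athymic nude mice given repeat oral doses twice daily for five days. The value reported is the estimated maximum tolerated dose.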

In data set [10] the target is T1, Bromodomain-containing protein 4. Briefly: Inhibition of BRD4 in human MV411 cells assessed as reduction in MYC mRNA expression. The format is cell-based.
Data set [11] in a line: Chemical stability of the compound in acid. The format is physicochemical.

`CC(=O)N1c2ccc(-c3cnn(C4CNC4)c3)cc2N(C(=O)C2CC2)C[C@@H]1C`: the Drug uptake entry in data set [1] is “Not Active”. Besides, in data set [2], the remaining at 0.5 h was 100%. Also, the half-life in [3] was greater than 24 min. This compound had a GI50 in data set [4] of 270 nM. The compound also displayed an IC50 in data set [5] of 60 nM.
`CC(=O)N1c2ccccc2N(C(=O)C2CCCC2)C[C@@H]1C`: in data set [5], half-maximal inhibition (IC50) was put at 43000 nM.
Turning to `CC(=O)N1c2ccc(-c3ccc(C(=O)N4CCNCC4)cc3)cc2N(C(=O)C2CC2)C[C@@H]1C`, the remaining at 0.5 h in data set [2] stood at 100%. The compound also displayed a half-life in [3] of 3 min. The compound further displayed a GI50 in data set [4] of 120 nM. For the same compound, the IC50 in [5] was found to be 380 nM.
In the case of `CC(=O)N1c2ccc(-c3ccc(N4CCS(=O)(=O)CC4)cc3)cc2N(C(=O)C2CC2)C[C@@H]1C`, the “Drug uptake(free)” value in data set [6] is “Not Active”. The “fold change (FC)” value in data set [7] worked out at 0.2. Moreover, the inhibition in vivo at 12.5 mg/kg in [8] was 100%. In data set [9], this compound had an MTD at 120 h of 12.5 mg/kg. For the same compound, the IC50 in data set [10] came to 460 nM; in data set [5], 100 nM. The remaining at 0.5 h in data set [2] was found to be 95%. The half-life in data set [3] was greater than 24 min. Growth in data set [4] was halved (GI50) at 220 nM.
In the case of `CCC(=O)N1c2ccc(-c3ccc(S(C)(=O)=O)cc3)cc2N(C(=O)c2ccco2)C[C@@H]1C`, the remaining at 0.5 h in data set [2] came out at 11%. Further, in data set [3], the half-life amounted to 18 min. This compound yielded a GI50 in data set [4] of 550 nM. In addition, half-maximal inhibition in [5] (IC50) required 1400 nM.
For the compound `C[C@H]1CN(C(=O)c2ccco2)c2cc(-c3ccc(S(C)(=O)=O)cc3)ccc2N1C=O`, the IC50 in data set [5] was greater than 25000 nM.
Turning to `C[C@H]1CN(C(=O)c2ccco2)c2cc(-c3ccc(S(C)(=O)=O)cc3)ccc2N1C(=O)C1CC1`, in data set [2], the remaining at 0.5 h was 19%. Besides, the half-life in [3] was greater than 24 min. The same compound displayed a GI50 in data set [4] of 280 nM. The compound also registered an IC50 in data set [5] of 760 nM.
`CC(=O)N1c2ccccc2N(C(=O)CC(C)C)C[C@@H]1C` gave an IC50 in data set [5] greater than 50000 nM.
On to `CC(=O)N1c2ccc(-c3cnn(C(C)C)c3)cc2N(C(=O)C2CC2)C[C@@H]1C`, for which the remaining at 0.5 h in data set [2] turned out to be 24%. For the same compound, the GI50 in data set [4] worked out at 580 nM. Inhibition in data set [5] was half-maximal at 420 nM (IC50).
`CC(=O)N1c2ccc(-c3ccccc3)cc2N(C(=O)c2ccco2)C[C@@H]1C`: in data set [4], it took 350 nM to inhibit growth by half (GI50). Besides, inhibition in [5] was half-maximal at 1600 nM (IC50).
Turning to `CC(=O)N1c2ccccc2N(C(=O)c2ccccc2)C[C@@H]1C`, the IC50 in data set [5] is greater than 50000 nM.
Same read-out and setting: for `CC(=O)N1c2ccccc2N(C(=O)c2ccco2)C[C@@H]1C` the value was 14000 nM.
Turning to `COC(=O)N1c2ccc(-c3ccc(S(C)(=O)=O)cc3)cc2N(C(=O)c2ccco2)C[C@@H]1C`, the remaining at 0.5 h in data set [2] amounted to 14%. This compound had a half-life in data set [3] of 22 min. In [4], growth was halved (GI50) at 320 nM. Further, the IC50 in [5] was 650 nM.
For the compound `CC(=O)N1c2ccc(-c3ccc(S(C)(=O)=O)cc3)cc2N(C(=O)OC(C)C)C[C@@H]1C`, the remaining at 0.5 h in data set [2] is 99%. Further, the half-life in [3] is 6 min. Further, in [4], halving of growth (GI50) required 350 nM. For the same compound, half-maximal inhibition in data set [5] (IC50) required 260 nM.
For the compound `CNC(=O)c1cccc(-c2ccc3c(c2)N(C(=O)c2ccco2)C[C@H](C)N3C(C)=O)c1`, in data set [4], the GI50 turned out to be 770 nM. In data set [5], this compound returned an IC50 of 790 nM.
`CC(=O)N1c2ccc(-c3ccc(S(C)(=O)=O)cc3)cc2N(C(=O)c2ccco2)C[C@@H]1C` had a GI50 in [4] of 400 nM. For the same compound, in data set [5], the IC50 was 1600 nM.
On to `CC(=O)N1c2ccc(-c3ccc(S(C)(=O)=O)cc3)cc2N(C(=O)C2CC2)C[C@@H]1C`, for which the remaining at 0.5 h in data set [2] was 100%. This compound also displayed a half-life in [3] greater than 24 min. In addition, the GI50 in [4] is 830 nM. Besides, half-maximal inhibition in data set [5] (IC50) was put at 1700 nM.
As for `CC(=O)N1c2ccc(-c3cnn(C4COC4)c3)cc2N(C(=O)C2CC2)C[C@@H]1C`, in [11], the Stability entry was “Unstable”. Further, the remaining at 0.5 h in [2] amounted to 100%. In data set [3], this compound had a half-life greater than 24 min. The compound further showed a GI50 in [4] of 440 nM. This compound gave an IC50 in data set [5] of 370 nM.
`CC(=O)N1c2ccc(-c3cnn(C)c3)cc2N(C(=O)c2ccco2)C[C@@H]1C` displayed a GI50 in data set [4] of 210 nM. In data set [5], this compound came in with a concentration for half-maximal inhibition (IC50) of 380 nM.

As a reminder, the half-life is the time in which the quantity being followed falls by half. Low readings indicate fast loss, high ones slow loss. Broadly, the GI50 is the concentration that inhibits growth by half. A high value points to lower sensitivity of the cells. By IC50 is commonly meant the concentration that gives 50% inhibition.
